Legend:
K562 = experiment: Antiproliferative activity against human K562 cells after 48 hrs by MTT assay; type: functional; settings: K562, 48 h
Method in brief: (§1)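 MTT read-out after 48 h incubation. GI50 taken as the concentration giving 50% growth inhibition relative to untreated controls. Fluorouracil served as positive control.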

[1] = Inhibition of PDE4 (unknown origin) using FAM-Cyclic-3',5'-AMP as substrate after 1 hr by fluorescence polarization assay; set-up: species or system Homo sapiens
Method in brief: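 Each compound was tested at nine concentrations spanning 10^-8 to 10^-4 M, with rolipram as positive control. IC50 was obtained by nonlinear regression of the inhibition curves.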

AGS = experiment: Antiproliferative activity against human AGS cells after 48 hrs by MTT assay; type: functional; method in brief: as §1
SH-SY5Y [2] = experiment: Antiproliferative activity against human SH-SY5Y cells after 48 hrs by MTT assay; type: functional; method in brief: as §1
SH-SY5Y [3] = experiment: Cell cycle arrest in human SH-SY5Y cells assessed as accumulation at G0/G1 phase at 5 uM after 48 hrs by propidium iodide staining based flow cytometry (reference value: 47.67 +/- 1.1%); type: functional
SH-SY5Y [4] = experiment: Induction of apoptosis in human SH-SY5Y cells assessed as live cells at 10 uM after 48 hrs by Annexin V-FITC/propidium iodide staining based flow cytometry (reference value: 89.95%); type: functional
Method in brief: (§2)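 SH-SY5Y cells treated 48 h at 10 or 20 µM, then stained with Annexin V-FITC and propidium iodide and analysed by flow cytometry. Quadrants were scored as live, early apoptotic, late apoptotic and necrotic. DMSO served as control. Values are means of three independent experiments. Significance was tested versus control.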

SH-SY5Y [5] = experiment: Cell cycle arrest in human SH-SY5Y cells assessed as accumulation at G2/M-phase at 20 uM after 48 hrs by propidium iodide staining based flow cytometry (reference value: 12.13 +/- 0.7%); type: functional
SH-SY5Y [6] = experiment: Induction of apoptosis in human SH-SY5Y cells assessed as late apoptotic cells at 10 uM after 48 hrs by Annexin V-FITC/propidium iodide staining based flow cytometry (reference value: 3.68%); type: functional; method in brief: as §2
SH-SY5Y [7] = experiment: Cell cycle arrest in human SH-SY5Y cells assessed as accumulation at G2/M-phase at 5 uM after 48 hrs by propidium iodide staining based flow cytometry (reference value: 12.13 +/- 0.7%); type: functional
SH-SY5Y [8] = experiment: Cell cycle arrest in human SH-SY5Y cells assessed as accumulation at G0/G1-phase after 48 hrs by propidium iodide staining based flow cytometry; type: functional
SH-SY5Y [9] = experiment: Induction of apoptosis in human SH-SY5Y cells assessed as live cells at 20 uM after 48 hrs by Annexin V-FITC/propidium iodide staining based flow cytometry (reference value: 89.95%); type: functional; method in brief: as §2
SH-SY5Y [10] = experiment: Cell cycle arrest in human SH-SY5Y cells assessed as accumulation at G0/G1 phase at 20 uM after 48 hrs by propidium iodide staining based flow cytometry (reference value: 47.67 +/- 1.1%); type: functional
SH-SY5Y [11] = experiment: Cell cycle arrest in human SH-SY5Y cells assessed as accumulation at S-phase at 20 uM after 48 hrs by propidium iodide staining based flow cytometry (reference value: 40.2 +/- 1.8%); type: functional
SH-SY5Y [12] = experiment: Induction of apoptosis in human SH-SY5Y cells assessed as increase in late apoptotic cells after 48 hrs by Annexin V-FITC/propidium iodide staining based flow cytometry; type: functional, cell-based; method in brief: as §2
SH-SY5Y [13] = experiment: Induction of apoptosis in human SH-SY5Y cells assessed as necrotic cells at 10 uM after 48 hrs by Annexin V-FITC/propidium iodide staining based flow cytometry (reference value: 5.06%); type: functional; method in brief: as §2
SH-SY5Y [14] = experiment: Cell cycle arrest in human SH-SY5Y cells assessed as accumulation at G0/G1 phase at 10 uM after 48 hrs by propidium iodide staining based flow cytometry (reference value: 47.67 +/- 1.1%); type: functional
SH-SY5Y [15] = experiment: Induction of apoptosis in human SH-SY5Y cells assessed as necrotic cells at 20 uM after 48 hrs by Annexin V-FITC/propidium iodide staining based flow cytometry (reference value: 5.06%); type: functional; method in brief: as §2
SH-SY5Y [16] = experiment: Induction of apoptosis in human SH-SY5Y cells assessed as early apoptotic cells at 20 uM after 48 hrs by Annexin V-FITC/propidium iodide staining based flow cytometry (reference value: 1.3%); type: functional; method in brief: as §2
SH-SY5Y [17] = experiment: Induction of apoptosis in human SH-SY5Y cells assessed as early apoptotic cells at 10 uM after 48 hrs by Annexin V-FITC/propidium iodide staining based flow cytometry (reference value: 1.3%); type: functional; method in brief: as §2
SH-SY5Y [18] = experiment: Cell cycle arrest in human SH-SY5Y cells assessed as accumulation at S-phase at 5 uM after 48 hrs by propidium iodide staining based flow cytometry (reference value: 40.2 +/- 1.8%); type: functional
SH-SY5Y [19] = experiment: Cell cycle arrest in human SH-SY5Y cells assessed as accumulation at S-phase at 10 uM after 48 hrs by propidium iodide staining based flow cytometry (reference value: 40.2 +/- 1.8%); type: functional
SH-SY5Y [20] = experiment: Induction of apoptosis in human SH-SY5Y cells assessed as late apoptotic cells at 20 uM after 48 hrs by Annexin V-FITC/propidium iodide staining based flow cytometry (reference value: 3.68%); type: functional; method in brief: as §2
SH-SY5Y [21] = experiment: Cell cycle arrest in human SH-SY5Y cells assessed as accumulation at G2/M-phase at 10 uM after 48 hrs by propidium iodide staining based flow cytometry (reference value: 12.13 +/- 0.7%); type: functional

SMILES	GI50 (K562)	IC50 [1]	GI50 (AGS)	GI50 (SH-SY5Y [2])	also measured
COc1ccccc1OCCNc1cnn(Cc2ccc(OC)c(OCC3CC3)c2)c(=O)c1Cl	> 100 µM	45.2 µM	> 100 µM	37.9 µM	
COc1ccc(Cn2nc(NCCOc3ccccc3OC)ccc2=O)cc1Br	> 100 µM	44 µM	> 100 µM	> 100 µM	
COc1ccc(C2CNC(=O)C2)cc1OC1CCCC1 (stereo not given) [ROLIPRAM]		0.5 µM			
O=c1[nH]cc(F)c(=O)[nH]1 [FLUOROURACIL]	18.5 µM		24.6 µM	11.9 µM	
COc1ccccc1OCCNc1ccc(=O)n(Cc2ccc(OC(F)F)c(OC3CCCC3)c2)n1	9.1 µM	12.2 µM	23.6 µM	9.3 µM	Activity (SH-SY5Y [3]): 53.22%; Activity (SH-SY5Y [4]): 84.34%; Activity (SH-SY5Y [5]): 6.87%; Activity (SH-SY5Y [6]): 8.05%; Activity (SH-SY5Y [7]): 10.34%; Activity (SH-SY5Y [8]): Dose-dependent effect; Activity (SH-SY5Y [9]): 64.46%; Activity (SH-SY5Y [10]): 63.55%; Activity (SH-SY5Y [11]): 29.58%; Activity (SH-SY5Y [12]): Dose-dependent effect; Activity (SH-SY5Y [13]): 4.48%; Activity (SH-SY5Y [14]): 62.1%; Activity (SH-SY5Y [15]): 8.18%; Activity (SH-SY5Y [16]): 8.82%; Activity (SH-SY5Y [17]): 3.12%; Activity (SH-SY5Y [18]): 36.44%; Activity (SH-SY5Y [19]): 30.16%; Activity (SH-SY5Y [20]): 18.54%; Activity (SH-SY5Y [21]): 7.74%
COc1ccc(Cn2ncc(NCCOc3ccccc3OC)c(Cl)c2=O)cc1OC	> 100 µM	73 µM	> 100 µM	33.1 µM	
COc1ccc(Cn2nc(NCCOc3ccccc3OC)ccc2=O)cc1OC	> 100 µM	66.9 µM	> 100 µM	> 100 µM	
COc1ccccc1OCCNc1cnn(Cc2ccc(OC(F)F)c(OC3CCCC3)c2)c(=O)c1Cl	> 100 µM	39.1 µM	> 100 µM	> 100 µM	
COc1ccccc1OCCNc1cnn(Cc2ccc(OC)c(-c3cccc(Cl)c3)c2)c(=O)c1Cl	> 100 µM	> 100 µM	> 100 µM	> 100 µM	
COc1ccccc1OCCNc1cnn(Cc2ccc(OC)c(OC3CCCC3)c2)c(=O)c1Cl	> 100 µM	21.5 µM	> 100 µM	23.3 µM	
COc1ccccc1OCCNc1ccc(=O)n(Cc2ccc(OC(F)F)c(OCC3CC3)c2)n1	60.9 µM	15.3 µM	24.4 µM	6.3 µM	Activity (SH-SY5Y [3]): 52.15%; Activity (SH-SY5Y [4]): 85.22%; Activity (SH-SY5Y [5]): 14.64%; Activity (SH-SY5Y [6]): 7.43%; Activity (SH-SY5Y [7]): 12.98%; Activity (SH-SY5Y [8]): Dose-dependent effect; Activity (SH-SY5Y [9]): 78.53%; Activity (SH-SY5Y [10]): 62.61%; Activity (SH-SY5Y [11]): 22.75%; Activity (SH-SY5Y [12]): Dose-dependent effect; Activity (SH-SY5Y [13]): 4.6%; Activity (SH-SY5Y [14]): 55.6%; Activity (SH-SY5Y [15]): 6.69%; Activity (SH-SY5Y [16]): 4.16%; Activity (SH-SY5Y [17]): 2.74%; Activity (SH-SY5Y [18]): 34.87%; Activity (SH-SY5Y [19]): 33.81%; Activity (SH-SY5Y [20]): 10.62%; Activity (SH-SY5Y [21]): 10.59%
COc1ccccc1OCCNc1ccc(=O)n(Cc2ccc(OC)c(OC3CCCC3)c2)n1	28 µM	> 100 µM	> 100 µM	> 100 µM	
COc1ccccc1OCCNc1ccc(=O)n(Cc2ccc(OC)c(OCC3CC3)c2)n1	16.6 µM	> 100 µM	45.8 µM	10.5 µM	
COc1ccccc1OCCNc1cnn(Cc2ccc(OC(F)F)c(OCC3CC3)c2)c(=O)c1Cl	67.6 µM	> 100 µM	> 100 µM	> 100 µM	

From ChEMBL document CHEMBL4138132, “Design, synthesis and biological evaluation of substituted aminopyridazin-3(2H)-ones as G0/G1-phase arresting agents with apoptosis-inducing activities” (Eur J Med Chem, 2017)
